Key:
[1] = MRT (0 to infinity) in Wistar rat Heart at 15 mg/kg, po by HPLC analysis; type: ADME, organism-based
Procedure, shortened: (§1)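 Male Wistar rats (180 ± 20 g) received a single oral dose of 10, 15 or 30 mg/kg. Tissues were collected at 0, 0.5, 1, 2, 4, 6, 8, 12, 24, 48 and 72 h (n = 6 per point). Samples of 0.25 g were rinsed, then homogenized in saline (0.25 g/1 mL) and centrifuged at 10,000 × g. Supernatant was methanol-extracted, dried under nitrogen at 50 °C and reconstituted in methanol. Analysis was by C18 HPLC (acetonitrile 60% / water 40%, 1.0 mL/min).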

[2] = MRT (0 to infinity) in Wistar rat plasma at 10 mg/kg, po by HPLC analysis; type: ADME, organism-based
Procedure, shortened: (§2)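 Male Wistar rats (180 ± 20 g), 6 per dose group, each given a single oral dose. Blood was drawn by retro-orbital puncture into heparin at predose and at 0.5, 1, 2, 4, 6, 8, 12, 24, 48 and 72 h, then spun at 4000 × g and 4 °C. Plasma with internal standard was acetonitrile-precipitated, filtered and run on reverse-phase C18 HPLC (0.02 mol/L KH2PO4 55% / acetonitrile 45%, 1.0 mL/min). Calibration standards were 0.1–10 µg/mL, fitted by peak-height ratio with 1/conc² weighting.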

[3] = AUC (0 to 72 hrs) in Wistar rat liver at 15 mg/kg, po by HPLC analysis; type: ADME, organism-based; set-up: dose 15 mg/kg, time < 72 hr, route oral
Procedure, shortened: (§3)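 Wistar rats (180 ± 20 g) were dosed orally at 10, 15 or 30 mg/kg. Heart, liver, spleen, lung, kidney and brain were collected at 0–72 h (n = 6 per point). Tissue was rinsed, blotted and homogenized in saline (0.25 g/1 mL), then spun at 10,000 × g. Supernatant was methanol-extracted, dried under nitrogen at 50 °C, reconstituted in methanol and run on C18 HPLC (acetonitrile 60%/water 40%, 1.0 mL/min).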

[4] = MRT (0 to 72 hrs) in Wistar rat kidney at 10 mg/kg, po by HPLC analysis; type: ADME, organism-based
Procedure, shortened: (§4)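 Tissue distribution in male Wistar rats given oral 10, 15 or 30 mg/kg; heart, liver, spleen, lung, kidney and brain collected predose and 0.5–72 h post-dose (n = 6 per time). Tissue rinsed in saline, homogenised 0.25 g/1 mL saline, methanol extraction, dried under nitrogen, reconstituted in methanol. Analysis by reverse-phase C18 HPLC, acetonitrile/water 60:40, 1.0 mL/min, ambient temperature.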

[5] = AUC (0 to infinity) in Wistar rat spleen at 30 mg/kg, po by HPLC analysis; type: ADME, organism-based; set-up: dose 30 mg/kg, route oral, time infinity; procedure, shortened: as §3
[6] = Tmax in Wistar rat plasma at 15 mg/kg, po by HPLC analysis; type: ADME, organism-based; procedure, shortened: as §2
[7] = MRT (0 to 72 hrs) in Wistar rat liver at 30 mg/kg, po by HPLC analysis; type: ADME, organism-based; procedure, shortened: as §1
[8] = Half life in Wistar rat brain at 10 mg/kg, po by HPLC analysis; type: ADME, organism-based; procedure, shortened: as §4
[9] = Toxicity in ICR mouse assessed as mortality at 2929.69 mg/kg, ig after 2 weeks; type: organism-based; details: in vivo, po
[10] = Tmax in Wistar rat Heart at 10 mg/kg, po by HPLC analysis; type: ADME, organism-based; procedure, shortened: as §1
[11] = AUC (0 to infinity) in Wistar rat Heart at 30 mg/kg, po by HPLC analysis; type: ADME, organism-based; set-up: dose 30 mg/kg, route oral, time infinity; procedure, shortened: as §3
[12] = MRT (0 to infinity) in Wistar rat spleen at 15 mg/kg, po by HPLC analysis; type: ADME, organism-based; procedure, shortened: as §1
[13] = Tmax in Wistar rat kidney at 30 mg/kg, po by HPLC analysis; type: ADME, organism-based; procedure, shortened: as §1
[14] = Tmax in Wistar rat spleen at 30 mg/kg, po by HPLC analysis; type: ADME, organism-based
[15] = Tmax in Wistar rat spleen at 10 mg/kg, po by HPLC analysis; type: ADME, organism-based
[16] = AUC (0 to 72 hrs) in Wistar rat kidney at 15 mg/kg, po by HPLC analysis; type: ADME, organism-based; set-up: dose 15 mg/kg, time < 72 hr, route oral; procedure, shortened: as §3
[17] = Tmax in Wistar rat liver at 30 mg/kg, po by HPLC analysis; type: ADME, organism-based; procedure, shortened: as §1
[18] = Half life in Wistar rat plasma at 30 mg/kg, po by HPLC analysis; type: ADME, organism-based
[19] = AUC (0 to 72 hrs) in Wistar rat Heart at 15 mg/kg, po by HPLC analysis; type: ADME, organism-based; set-up: time < 72 hr, dose 15 mg/kg, route oral; procedure, shortened: as §3
[20] = Toxicity in ICR mouse assessed as mortality at 1200 mg/kg, ig after 2 weeks; type: organism-based; details: in vivo, po
[21] = AUC (0 to 72 hrs) in Wistar rat plasma at 10 mg/kg, po by HPLC analysis; type: ADME, organism-based; set-up: time < 72 hr, dose 10 mg/kg, route oral
Procedure, shortened: (§5)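 Male Wistar rats (180 ± 20 g, n = 6 per group) got one oral dose. Heparinized blood was taken by retro-orbital puncture before dosing and at 0.5–72 h. Plasma was spun at 4000 × g, 4 °C, 10 min, spiked with internal standard and protein-precipitated with acetonitrile. Analysis was reverse-phase C18 HPLC (0.02 mol/L KH2PO4 55%/acetonitrile 45%, 1.0 mL/min). Calibration used 0.1–10 µg/mL, peak-height ratio, weighting concentration^-2.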

[22] = MRT (0 to infinity) in Wistar rat plasma at 15 mg/kg, po by HPLC analysis; type: ADME, organism-based; procedure, shortened: as §2
[23] = MRT (0 to 72 hrs) in Wistar rat Heart at 15 mg/kg, po by HPLC analysis; type: ADME, organism-based; procedure, shortened: as §4
[24] = MRT (0 to 72 hrs) in Wistar rat Heart at 10 mg/kg, po by HPLC analysis; type: ADME, organism-based; procedure, shortened: as §4
[25] = AUC (0 to infinity) in Wistar rat plasma at 15 mg/kg, po by HPLC analysis; type: ADME, organism-based; set-up: dose 15 mg/kg, route oral, time infinity; procedure, shortened: as §5
[26] = Cmax in Wistar rat liver at 30 mg/kg, po by HPLC analysis; type: ADME, organism-based; set-up: dose 30 mg/kg, route oral; procedure, shortened: as §4
[27] = AUC (0 to infinity) in Wistar rat liver at 10 mg/kg, po by HPLC analysis; type: ADME, organism-based; set-up: dose 10 mg/kg, route oral, time infinity; procedure, shortened: as §3
[28] = MRT (0 to infinity) in Wistar rat spleen at 10 mg/kg, po by HPLC analysis; type: ADME, organism-based; procedure, shortened: as §1
[29] = MRT (0 to 72 hrs) in Wistar rat plasma at 15 mg/kg, po by HPLC analysis; type: ADME, organism-based; procedure, shortened: as §2
[30] = Toxicity in ICR mouse assessed as mortality at 2343.75 mg/kg, ig after 2 weeks; type: organism-based; details: in vivo, po
[31] = AUC (0 to infinity) in Wistar rat brain at 10 mg/kg, po by HPLC analysis; type: ADME, organism-based; set-up: dose 10 mg/kg, route oral, time infinity; procedure, shortened: as §3
[32] = Cmax in Wistar rat brain at 30 mg/kg, po by HPLC analysis; type: ADME, organism-based; set-up: dose 30 mg/kg, route oral; procedure, shortened: as §3
[33] = MRT (0 to 72 hrs) in Wistar rat Heart at 30 mg/kg, po by HPLC analysis; type: ADME, organism-based; procedure, shortened: as §4
[34] = Cmax in Wistar rat spleen at 30 mg/kg, po by HPLC analysis; type: ADME, organism-based; set-up: dose 30 mg/kg, route oral; procedure, shortened: as §4
[35] = MRT (0 to infinity) in Wistar rat Heart at 30 mg/kg, po by HPLC analysis; type: ADME, organism-based; procedure, shortened: as §1
[36] = Half life in Wistar rat Heart at 10 mg/kg, po by HPLC analysis; type: ADME, organism-based; procedure, shortened: as §4

Work on CCCCC1=NC2(CCCC2)C(=O)N1Cc1ccc2c(ccn2-c2ccccc2-c2nnn[nH]2)c1 yielded an MRT inf [1] of 23.9 h, an MRT inf [2] of 6.61 h and an AUC(0-t) at 72 h [3] of 4890 ng·h/mL. It also gave an MRT last [4] of 21 h, an AUC(0-inf) [5] of 21000 ng·h/mL and a Tmax [6] of 4.33 h. For the same compound, the MRT last [7] was 6.3 h, the half-life [8] was 2.73 h and the mortality at 336 h [9] was 100%. It also gave a Tmax [10] of 4 h, an AUC(0-inf) [11] of 8760 ng·h/mL and an MRT inf [12] of 13.1 h. It also gave a Tmax [13] of 2 h, a Tmax [14] of 2 h and a Tmax [15] of 2 h. The AUC(0-t) at 72 h [16] was 5730 ng·h/mL, the Tmax [17] was 4 h and the half-life [18] was 9.93 h. The AUC(0-t) at 72 h [19] was 5840 ng·h/mL, the mortality at 336 h [20] was 0% and the AUC(0-t) at 72 h [21] was 6110 ng·h/mL. The MRT inf [22] was 13.7 h, the MRT last [23] was 16.9 h and the MRT last [24] was 7.68 h. For the same compound, the AUC(0-inf) [25] was 26100 ng·h/mL, the Cmax [26] was 2000 ng/mL and the AUC(0-inf) [27] was 3320 ng·h/mL. It also gave an MRT inf [28] of 30.4 h, an MRT last [29] of 10.2 h and a mortality at 336 h [30] of 80%. It also gave an AUC(0-inf) [31] of 346 ng·h/mL, a Cmax [32] of 196 ng/mL and an MRT last [33] of 16.2 h. The Cmax [34] was 1880 ng/mL, the MRT inf [35] was 28.1 h and the half-life [36] was 16.9 h.

From ChEMBL document CHEMBL3872205, “Design, synthesis and evaluation of novel potent angiotensin II receptor 1 antagonists” (Eur J Med Chem, 2016)
